From ChEMBL document CHEMBL5143652, “Quinazolinones as allosteric fourth-generation EGFR inhibitors for the treatment of NSCLC” (Bioorg Med Chem Lett, 2022)
Calls of active or inactive are those of the source. The rule behind the calls is not given here.

Assays:
[1] = target: Epidermal growth factor receptor (Homo sapiens, UniProt P00533, L858R/T790M); experiment: biochemical
BaF3 [2] = experiment: Antiproliferative activity against mouse BaF3 cells harboring EGFR L858R/T790M double mutant assessed as inhibition of cell growth; format: functional, cell-based
Summary of the method: (§1)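 Ba/F3 proliferation assay with the compound alone (single-agent readout, no cetuximab). Cellular IC50 is reported in μM.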

BaF3 [3] = experiment: Antiproliferative activity against mouse BaF3 cells harboring EGFR L858R/T790M double mutant assessed as inhibition of cell growth in presence of cetuximab; format: functional, cell-based
Summary of the method: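 Ba/F3 proliferation assay, second readout: cells co-treated with cetuximab to prevent EGFR dimer formation. Cellular IC50 is reported in μM.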

[4] = Clearance in mouse at 3 mg/kg, iv; format: ADME, organism-based; conditions: in vivo
[5] = Volume of distribution at steady state in mouse at 3 mg/kg, iv or 20 mg/kg, po; format: ADME, organism-based; conditions: in vivo, read-out: Vdss
[6] = Half life in mouse at 3 mg/kg, iv; format: ADME, organism-based; conditions: in vivo
[7] = AUC (0 to 8 hrs) in mouse at 3 mg/kg, iv or 20 mg/kg, po; format: ADME, organism-based; parameters: dose 3 mg/kg, route iv; conditions: in vivo
BaF3 [8] = experiment: Antiproliferative activity against mouse BaF3 cells harboring EGFR L858R/T790M/C797S triple mutant assessed as inhibition of cell growth; format: functional, cell-based
Summary of the method: as §1

[9] = Half life in rat at 1 mg/kg, iv; format: ADME, organism-based; conditions: in vivo
[10] = Clearance in rat at 1 mg/kg, iv; format: ADME, organism-based; conditions: in vivo
[11] = Oral bioavailability in rat at 10 mg/kg; format: ADME, organism-based; conditions: in vivo
NCI-H1975 [12] = experiment: Antitumor activity against human NCI-H1975 cells harboring EGFR L858R/T790M mutant xenografted in rat assessed as tumor growth inhibition at 50 mg/kg, po administered once daily for 20 days and measured on 35 day; format: functional, organism-based
NCI-H1975 [13] = experiment: Antitumor activity against human NCI-H1975 cells harboring EGFR L858R/T790M mutant xenografted in rat assessed as tumor growth inhibition at 25 mg/kg, po administered once daily for 20 days and measured on 35 day; format: functional, organism-based
NCI-H1975 [14] = experiment: Antitumor activity against human NCI-H1975 cells harboring EGFR L858R/T790M mutant xenografted in rat assessed as slower regrowth of tumor at 50 mg/kg, po administered once daily for 20 days and measured on 35 day
NCI-H1975 [15] = experiment: Antitumor activity against human NCI-H1975 cells harboring EGFR L858R/T790M mutant xenografted in rat assessed as slower regrowth of tumor at 50 mg/kg, po administered once daily for 20 days and measured on 35 day; format: functional, organism-based
[16] = Oral bioavailability in mouse at 20 mg/kg; format: ADME, organism-based; conditions: in vivo

Sequence of Epidermal growth factor receptor (P00533 25-1210 T790M/L858R limits assumed): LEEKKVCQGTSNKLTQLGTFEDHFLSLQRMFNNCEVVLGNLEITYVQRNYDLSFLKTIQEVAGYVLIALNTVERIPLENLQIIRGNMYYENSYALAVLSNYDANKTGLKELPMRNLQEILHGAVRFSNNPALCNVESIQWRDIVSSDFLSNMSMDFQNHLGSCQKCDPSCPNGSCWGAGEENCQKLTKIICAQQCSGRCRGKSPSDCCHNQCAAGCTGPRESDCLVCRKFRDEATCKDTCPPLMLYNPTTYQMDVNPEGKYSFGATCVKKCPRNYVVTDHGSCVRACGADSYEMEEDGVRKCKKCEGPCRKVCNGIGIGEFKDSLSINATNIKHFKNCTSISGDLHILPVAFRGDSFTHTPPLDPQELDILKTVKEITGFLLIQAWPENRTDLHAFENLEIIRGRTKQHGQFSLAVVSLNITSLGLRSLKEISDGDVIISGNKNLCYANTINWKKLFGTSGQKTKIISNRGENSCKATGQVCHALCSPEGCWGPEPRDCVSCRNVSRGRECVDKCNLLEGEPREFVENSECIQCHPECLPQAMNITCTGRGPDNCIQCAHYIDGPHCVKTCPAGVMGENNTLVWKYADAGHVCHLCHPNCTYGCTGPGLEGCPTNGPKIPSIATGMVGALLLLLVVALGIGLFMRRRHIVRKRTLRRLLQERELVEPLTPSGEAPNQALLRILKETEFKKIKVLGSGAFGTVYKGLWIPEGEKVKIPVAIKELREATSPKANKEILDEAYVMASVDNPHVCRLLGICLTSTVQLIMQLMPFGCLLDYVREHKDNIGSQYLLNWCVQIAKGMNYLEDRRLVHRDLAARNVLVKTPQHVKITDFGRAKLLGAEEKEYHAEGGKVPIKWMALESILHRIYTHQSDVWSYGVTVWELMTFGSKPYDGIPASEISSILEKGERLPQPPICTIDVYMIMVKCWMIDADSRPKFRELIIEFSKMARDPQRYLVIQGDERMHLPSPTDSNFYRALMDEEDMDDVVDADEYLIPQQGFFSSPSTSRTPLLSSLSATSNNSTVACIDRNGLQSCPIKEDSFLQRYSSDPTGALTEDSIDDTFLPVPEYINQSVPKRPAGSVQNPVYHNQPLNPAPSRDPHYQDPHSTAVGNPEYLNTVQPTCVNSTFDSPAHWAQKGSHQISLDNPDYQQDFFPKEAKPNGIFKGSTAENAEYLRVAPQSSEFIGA

Compound	IC50 [1] [nM]	IC50 (BaF3 [2]) [nM]	IC50 (BaF3 [3]) [nM]	IC50 (BaF3 [8]) [nM]	also measured
CN1CCN(c2ccc(-c3ccc4ncn(C(C(=O)Nc5nccs5)c5ccccc5)c(=O)c4c3)cc2)CC1 (configuration not stated)	0.9	2320	21	–	–
CN1CCC(c2ccc(-c3ccc4c(c3)C(=O)N(C(C(=O)Nc3nccs3)c3cccc(F)c3)CC4)cc2)CC1 (configuration not stated)	3.2	1470	99	–	–
O=C(Nc1nccs1)C(c1cc(F)ccc1O)N1Cc2ccc(-c3ccc(N4CCNCC4)cc3)cc2C1=O (configuration not stated)	–	610	21	–	clearance [4]: 5 mL/min/kg; Vd [5]: 0.6 L/kg; half-life [6]: 3 h; AUC(0-t) [7]: 2520 ng·h/mL
CN1CCC(c2ccc(-c3ccc4ncn(C(C(=O)Nc5nccs5)c5ccccc5)c(=O)c4n3)cc2)CC1 (configuration not stated)	–	1710	16	90	–
CN1CCC(c2ccc(-c3ccc4c(=O)n(C(C(=O)Nc5nccs5)c5ccccc5)cnc4c3)cc2)CC1 (configuration not stated)	5.8	2430	225	900	–
CN1CCN(c2ccc(-c3ccc4ccn(C(C(=O)Nc5nccs5)c5ccccc5)c(=O)c4c3)cc2)CC1 (configuration not stated)	–	1850	–	–	–
CN1CCC(c2ccc(-c3ccc4ncn(C(C(=O)Nc5nccs5)c5ccccc5)c(=O)c4c3)cc2)CC1 (configuration not stated)	–	780	–	50	–
CN1CCC(c2ccc(-c3ccc4ncn(C(C(=O)Nc5nccs5)c5ccccc5)c(=O)c4c3F)cc2)CC1 (configuration not stated)	–	–	–	–	t1/2 [9]: 3.5 h; clearance [10]: 30 mL/min/kg; F [11]: 24%; Activity (NCI-H1975 [12]): Active; Activity (NCI-H1975 [13]): Active; Activity (NCI-H1975 [14]): Active; Activity (NCI-H1975 [15]): Active
CN1CCC(c2ccc(-c3ccc4c(c3)CCN(C(C(=O)Nc3nccs3)c3cccc(F)c3)C4=O)cc2)CC1 (configuration not stated)	2.2	1990	–	–	–
CN1CCN(c2ccc(-c3ccc4c(c3)C(=O)N(C(C(=O)Nc3nccs3)c3cccc(F)c3)C4)cc2)CC1 (configuration not stated)	1.8	1990	–	–	–
O=C(Nc1nccs1)C(c1cc(F)ccc1O)N1Cc2ccccc2C1=O (configuration not stated)	–	> 10000	221	–	–
CN1CCC(c2ccc(-c3ccc4ccn(C(C(=O)Nc5nccs5)c5ccccc5)c(=O)c4c3)cc2)CC1 (configuration not stated)	1.8	1500	70	380	–
CN1CCN(c2ccc(-c3ccc4c(c3)C(=O)N(C(C(=O)Nc3nccs3)c3ccccc3)C4)cc2)CC1 (configuration not stated)	0.9	2560	43	–	–
CN1CCC(c2ccc(-c3ccc4cnn(C(C(=O)Nc5nccs5)c5ccccc5)c(=O)c4c3)cc2)CC1 (configuration not stated)	–	1540	207	440	–
CN1CCN(c2ccc(-c3ccc4cnn(C(C(=O)Nc5nccs5)c5ccccc5)c(=O)c4c3)cc2)CC1 (configuration not stated)	10.3	2160	380	–	–
CN1CCC(c2ccc(-c3cc(F)c4ncn(C(C(=O)Nc5nccs5)c5ccccc5)c(=O)c4c3)cc2)CC1 (configuration not stated)	–	810	10	150	–
CN1CCC(c2ccc(-c3ccc4c(=O)n(C(C(=O)Nc5nccs5)c5ccccc5)ncc4c3)cc2)CC1 (configuration not stated)	9.7	1240	–	990	–
CN1CCN(c2ccc(-c3ccc4c(=O)n(C(C(=O)Nc5nccs5)c5ccccc5)cnc4c3)cc2)CC1 (configuration not stated)	3.1	2000	375	–	–
CN1CCC(c2ccc(-c3cnc4ncn(C(C(=O)Nc5nccs5)c5ccccc5)c(=O)c4c3)cc2)CC1 (configuration not stated)	1.9	1140	23	310	–
CN1CCC(c2ccc(-c3cc4c(=O)n(C(C(=O)Nc5nccs5)c5ccccc5)cnc4cc3F)cc2)CC1 (configuration not stated)	1.4	3000	73	280	–
CN1CCC(c2ccc(-c3ccc4c(c3)C(=O)N(C(C(=O)Nc3nccs3)c3cccc(F)c3)C4)cc2)CC1 (configuration not stated)	0.2	1070	20	152	clearance [4]: 13.9 mL/min/kg; Vd [5]: 2.4 L/kg; half-life [6]: 3.1 h; AUC(0-t) [7]: 1000 ng·h/mL; F [16]: 4%
CN1CCC(c2ccc(-c3ccc4c(c3)C(=O)N(C(C(=O)Nc3nccs3)c3cc(F)ccc3O)C4)cc2)CC1 (configuration not stated)	0.1	50	6	–	clearance [4]: 15.7 mL/min/kg; Vd [5]: 2.5 L/kg; half-life [6]: 2.3 h; AUC(0-t) [7]: 2400 ng·h/mL; F [16]: 15%
CN1CCC(c2ccc(-c3ccc4c(=O)n(C(C(=O)Nc5nccs5)c5ccccc5)ccc4c3)cc2)CC1 (configuration not stated)	1.2	1280	24	500	–
CN1CCN(c2ccc(-c3ccc4c(=O)n(C(C(=O)Nc5nccs5)c5ccccc5)ncc4c3)cc2)CC1 (configuration not stated)	–	3460	1670	–	–
CN1CCN(c2ccc(-c3ccc4c(c3)C(=O)N(C(C(=O)Nc3nccs3)c3cc(F)ccc3O)C4)cc2)CC1 (configuration not stated)	0.3	490	6	–	clearance [4]: 10.3 mL/min/kg; Vd [5]: 1.8 L/kg; half-life [6]: 2.8 h; AUC(0-t) [7]: 1350 ng·h/mL; F [16]: 2%
CN1CCN(c2ccc(-c3ccc4c(=O)n(C(C(=O)Nc5nccs5)c5ccccc5)ccc4c3)cc2)CC1 (configuration not stated)	3.4	1270	62	–	–
CN1CCN(c2ccc(-c3ccc4c(c3)C(=O)N(C(C(=O)Nc3nccs3)c3cccc(F)c3)CC4)cc2)CC1 (configuration not stated)	6.8	1600	126	–	–
